The source made the active and inactive calls. No cut-off for these calls is given here.
Assays:
MM1.S [1] = test: Induction of apoptosis in human MM1S cells assessed as early apoptotic cells at 1 uM after 48 hrs by Annexin V-FITC/propidium iodide staining-based flow cytometric analysis (reference value: 0.38%); type: functional
MM1.S [2] = test: Induction of apoptosis in human MM1S cells assessed as late apoptotic cells at 1 uM after 48 hrs by Annexin V-FITC/propidium iodide staining-based flow cytometric analysis (reference value: 0.42%); type: functional
MV4-11 [3] = test: Induction of apoptosis in human MV4-11 cells assessed as late apoptotic cells at 1 uM after 48 hrs by Annexin V-FITC/propidium iodide staining-based flow cytometric analysis (reference value: 5.03%); type: functional
MM1.S [4] = test: Induction of apoptosis in human MM1S cells assessed as early apoptotic cells at 0.3 uM after 48 hrs in presence of 1 uM SAHA by Annexin V-FITC/propidium iodide staining-based flow cytometric analysis (reference value: 0.38%); type: functional
MV4-11 [5] = test: Induction of apoptosis in human MV4-11 cells assessed as necrotic cells at 1 uM after 48 hrs by Annexin V-FITC/propidium iodide staining-based flow cytometric analysis (reference value: 0.17%); type: functional
MM1.S [6] = test: Antitumor activity against human MM1S cells xenografted in NOD/SCID mouse assessed as tumor growth inhibition at 25 mg/kg, po qd administered for 10 days and measured every 2 days post last dose in presence of 50 mg/kg SAHA by caliper method relative to control
MM1.S [7] = test: Induction of apoptosis in human MM1S cells assessed as necrotic cells at 0.3 uM after 48 hrs in presence of 1 uM SAHA by Annexin V-FITC/propidium iodide staining-based flow cytometric analysis (reference value: 0.32%); type: functional
[8] = target: T1, Serine/threonine-protein kinase mTOR (Homo sapiens, UniProt P42345); conditions: MV4-11, 1 to 10 uM
MV4-11 [9] = test: Induction of apoptosis in human MV4-11 cells assessed as late apoptotic cells at 0.3 uM after 48 hrs in presence of 1 uM SAHA by Annexin V-FITC/propidium iodide staining-based flow cytometric analysis (reference value: 5.03%); type: functional
[10] = target: T1, Serine/threonine-protein kinase mTOR; conditions: MV4-11, 1 to 10 uM; remark: listed apart in the source
MM1.S [11] = test: Induction of apoptosis in human MM1S cells assessed as necrotic cells at 1 uM after 48 hrs by Annexin V-FITC/propidium iodide staining-based flow cytometric analysis (reference value: 0.32%); type: functional
MV4-11 [12] = test: Induction of apoptosis in human MV4-11 cells assessed as early apoptotic cells at 1 uM after 48 hrs by Annexin V-FITC/propidium iodide staining-based flow cytometric analysis (reference value: 10.7%); type: functional
MM1.S [13] = test: Induction of apoptosis in human MM1S cells assessed as viable cells at 1 uM after 48 hrs by Annexin V-FITC/propidium iodide staining-based flow cytometric analysis (reference value: 98.9%); type: functional
MV4-11 [14] = test: Antiproliferative activity against human MV4-11 cells after 72 hrs by MTT assay; type: functional, cell-based; conditions: MV4-11, 72 h
MM1.S [15] = test: Induction of apoptosis in human MM1S cells assessed as late apoptotic cells at 0.3 uM after 48 hrs in presence of 1 uM SAHA by Annexin V-FITC/propidium iodide staining-based flow cytometric analysis (reference value: 0.42%); type: functional
OCI-AML2 = test: Antiproliferative activity against human OCI-AML2 cells after 72 hrs by MTT assay; type: functional, cell-based; conditions: OCI-AML2, 72 h
[16] = Toxicity against NOD/SCID mouse xenografted with human MM1S cells assessed as mouse survival at 25 mg/kg, po qd administered for 10 days co-treated with 50 mg/kg SAHA; type: organism-based; conditions: in vivo, 240 h
How it was run: (§1)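 MM1S s.c. xenograft: 10^7 cells in serum-free RPMI 1640, right flank, female NOD/SCID mice aged 5-6 weeks, randomised at 100-200 mm3 (n=6 per group). Oral daily dosing used physiological saline with 2.5% DMSO and 10% cyclodextrin, pH 9; the combination was given as a suspension. Caliper measurements were taken every 2 days. Survivors were counted.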

OCI-AML-3 = test: Antiproliferative activity against human OCI-AML3 cells after 72 hrs by MTT assay; type: functional, cell-based; conditions: OCI-AML-3, 72 h
MM1.S [17] = test: Induction of apoptosis in human MM1S cells assessed as viable cells at 0.3 uM after 48 hrs in presence of 1 uM SAHA by Annexin V-FITC/propidium iodide staining-based flow cytometric analysis (reference value: 98.9%); type: functional
MV4-11 [18] = test: Induction of apoptosis in human MV4-11 cells assessed as viable cells at 0.3 uM after 48 hrs in presence of 1 uM SAHA by Annexin V-FITC/propidium iodide staining-based flow cytometric analysis (reference value: 84.1%); type: functional
[19] = target: T1, Serine/threonine-protein kinase mTOR; conditions: MV4-11, 10 uM
MV4-11 [20] = test: Induction of apoptosis in human MV4-11 cells assessed as early apoptotic cells at 0.3 uM after 48 hrs in presence of 1 uM SAHA by Annexin V-FITC/propidium iodide staining-based flow cytometric analysis (reference value: 10.7%); type: functional
MV4-11 [21] = test: Induction of apoptosis in human MV4-11 cells assessed as viable cells at 1 uM after 48 hrs by Annexin V-FITC/propidium iodide staining-based flow cytometric analysis (reference value: 84.1%); type: functional
MV4-11 [22] = test: Induction of apoptosis in human MV4-11 cells assessed as necrotic cells at 0.3 uM after 48 hrs in presence of 1 uM SAHA by Annexin V-FITC/propidium iodide staining-based flow cytometric analysis (reference value: 0.17%); type: functional
MM1.S [23] = test: Induction of apoptosis in human MM1S cells assessed as viable cells at 1 uM after 48 hrs in presence of 0.3 uM RAPA by Annexin V-FITC/propidium iodide staining-based flow cytometric analysis (reference value: 98.9%); type: functional
MV4-11 [24] = test: Induction of apoptosis in human MV4-11 cells assessed as early apoptotic cells at 1 uM after 48 hrs in presence of 0.3 uM RAPA by Annexin V-FITC/propidium iodide staining-based flow cytometric analysis (reference value: 10.7%); type: functional
MM1.S [25] = test: Induction of apoptosis in human MM1S cells assessed as early apoptotic cells at 1 uM after 48 hrs in presence of 0.3 uM RAPA by Annexin V-FITC/propidium iodide staining-based flow cytometric analysis (reference value: 0.38%); type: functional
MV4-11 [26] = test: Induction of apoptosis in human MV4-11 cells assessed as late apoptotic cells at 1 uM after 48 hrs in presence of 0.3 uM RAPA by Annexin V-FITC/propidium iodide staining-based flow cytometric analysis (reference value: 5.03%); type: functional
MV4-11 [27] = test: Induction of apoptosis in human MV4-11 cells assessed as necrotic cells at 1 uM after 48 hrs in presence of 0.3 uM RAPA by Annexin V-FITC/propidium iodide staining-based flow cytometric analysis (reference value: 0.17%); type: functional
[28] = Toxicity against NOD/SCID mouse xenografted with human MM1S cells assessed as mouse survival at 50 mg/kg, po qd administered for 10 days; type: organism-based; conditions: in vivo, 240 h; how it was run: as §1
MV4-11 [29] = test: Induction of apoptosis in human MV4-11 cells assessed as viable cells at 1 uM after 48 hrs in presence of 0.3 uM RAPA by Annexin V-FITC/propidium iodide staining-based flow cytometric analysis (reference value: 84.1%); type: functional
MM1.S [30] = test: Induction of apoptosis in human MM1S cells assessed as late apoptotic cells at 1 uM after 48 hrs in presence of 0.3 uM RAPA by Annexin V-FITC/propidium iodide staining-based flow cytometric analysis (reference value: 0.42%); type: functional
[31] = Toxicity against NOD/SCID mouse xenografted with human MM1S cells assessed as mouse survival at 50 mg/kg, po qd administered for 10 days co-treated with 25 mg/kg RAPA; type: organism-based; conditions: in vivo, 240 h; how it was run: as §1
MM1.S [32] = test: Induction of apoptosis in human MM1S cells assessed as necrotic cells at 1 uM after 48 hrs in presence of 0.3 uM RAPA by Annexin V-FITC/propidium iodide staining-based flow cytometric analysis (reference value: 0.32%); type: functional

Compound: CO[C@H]1C[C@@H]2CC[C@@H](C)[C@@](O)(O2)C(=O)C(=O)N2CCCC[C@H]2C(=O)O[C@H]([C@H](C)C[C@@H]2CC[C@@H](O)[C@H](OC)C2)CC(=O)[C@H](C)/C=C(\C)[C@@H](O)[C@@H](OC)C(=O)[C@H](C)C[C@H](C)/C=C/C=C/C=C/1C [SIROLIMUS]
- Activity (MM1.S [1]): 0.45%
- Activity (MM1.S [2]): 2.81%
- Activity (MV4-11 [3]): 5.77%
- Activity (MM1.S [4]): 15%
- Activity (MV4-11 [5]): 0.6%
- TGI (MM1.S [6]): 73.8%
- Activity (MM1.S [7]): 1.74%
- inhibition [8]: Active
- Activity (MV4-11 [9]): 42.4%
- inhibition [10]: Active
- Activity (MM1.S [11]): 0.47%
- Activity (MV4-11 [12]): 15.3%
- viability at 1 µM (MM1.S [13]; Homo sapiens, MM1.S, 48 h, read-out: Activity): 96.3%
- IC50 (MV4-11 [14]): > 500 nM
- Activity (MM1.S [15]): 29.7%
- IC50 (OCI-AML2): > 500 nM
- Activity [16]: Non-Toxic
- IC50 (OCI-AML-3): > 500 nM
- Activity (MM1.S [17]): 53.6%
- Activity (MV4-11 [18]): 17.1%
- inhibition [19]: Active
- Activity (MV4-11 [20]): 37%
- viability at 1 µM (MV4-11 [21]; Homo sapiens, MV4-11, 48 h, read-out: Activity): 78.3%
- Activity (MV4-11 [22]): 3.48%

Compound: O=C(CCCCCCC(=O)Nc1ccccc1)NO [VORINOSTAT]
- Activity (MM1.S [23]): 53.6%
- Activity (MV4-11 [24]): 37%
- Activity (MM1.S [1]): 9.68%
- Activity (MM1.S [25]): 15%
- Activity (MM1.S [2]): 11.8%
- Activity (MV4-11 [26]): 42.4%
- Activity (MV4-11 [27]): 3.48%
- Activity (MV4-11 [3]): 37.9%
- Activity (MV4-11 [5]): 3.51%
- Activity [28]: Non-Toxic
- Activity (MM1.S [11]): 3.04%
- Activity (MV4-11 [29]): 17.1%
- Activity (MV4-11 [12]): 40%
- Activity (MM1.S [13]): 75.4%
- Activity (MM1.S [30]): 29.7%
- Activity [31]: Non-Toxic
- Activity (MV4-11 [21]): 18.6%
- Activity (MM1.S [32]): 1.74%

Source: ChEMBL document CHEMBL4411315, “Discovery of Novel Dual Histone Deacetylase and Mammalian Target of Rapamycin Target Inhibitors as a Promising Strategy for Cancer Therapy” (J Med Chem, 2019)
